From ChEMBL document CHEMBL1121520, “Synthesis of analogues of the carboxyl protease inhibitor pepstatin. Effects of structure on inhibition of pepsin and renin” (J Med Chem, 1980)

How the values were obtained:
[1] = molecular target: Renin (Sus scrofa); assay: Inhibition of renin was measured using hog kidney renin and the radiolabeled synthetic substrate, H-Ile-His-Pro-Phe-His-Leu-[14C]Leu-Val-Tyr-Ser-OH
[2] = molecular target: Pepsin A (Sus scrofa, UniProt P00791); assay: Pepsin inhibition was measured using the synthetic heptapeptide substrate Phe-Gly-His-Phe-(N02)-Phe-Ala- Phe-OMe
Sequence of Pepsin A (Sus scrofa, UniProt P00791) (P00791 whole entry): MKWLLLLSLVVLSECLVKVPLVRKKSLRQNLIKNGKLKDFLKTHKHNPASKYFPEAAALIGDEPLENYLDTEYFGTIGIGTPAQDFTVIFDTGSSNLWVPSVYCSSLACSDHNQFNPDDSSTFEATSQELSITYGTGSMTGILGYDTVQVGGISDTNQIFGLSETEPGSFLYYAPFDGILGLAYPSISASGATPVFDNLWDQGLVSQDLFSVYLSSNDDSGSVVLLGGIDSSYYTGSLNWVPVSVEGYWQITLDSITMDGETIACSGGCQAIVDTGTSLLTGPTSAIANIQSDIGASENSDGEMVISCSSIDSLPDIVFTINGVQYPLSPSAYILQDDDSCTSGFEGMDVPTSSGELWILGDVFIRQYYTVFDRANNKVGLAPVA
In short: (§1)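 Nitrophenylalanine-containing heptapeptide substrate hydrolysis by pepsin; run at five substrate and three inhibitor concentrations per analogue, with Ki calculated by a previously described method.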

[3] = molecular target: Pepsin A (Homo sapiens, UniProt P0DJD9); assay: Pepsin inhibition using synthetic heptapeptide substrate Phe-Gly-His-Phe-(N02)-Phe-Ala- Phe-OMe
Sequence of Pepsin A (Homo sapiens, UniProt P0DJD9) (P0DJD9 whole entry): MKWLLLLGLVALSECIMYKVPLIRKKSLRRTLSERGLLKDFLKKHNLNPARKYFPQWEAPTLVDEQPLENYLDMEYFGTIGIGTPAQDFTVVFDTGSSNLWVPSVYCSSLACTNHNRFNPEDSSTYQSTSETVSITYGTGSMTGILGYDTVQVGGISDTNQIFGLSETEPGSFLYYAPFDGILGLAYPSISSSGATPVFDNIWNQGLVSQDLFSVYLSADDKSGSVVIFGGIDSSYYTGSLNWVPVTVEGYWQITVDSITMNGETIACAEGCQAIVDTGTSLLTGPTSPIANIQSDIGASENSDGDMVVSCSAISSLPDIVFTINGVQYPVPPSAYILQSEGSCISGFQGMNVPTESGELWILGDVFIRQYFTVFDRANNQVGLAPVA
In short: as §1

| SMILES | IC50 [1] [nM] | Ki [2] [nM] | Ki [3] [nM] |
| --- | --- | --- | --- |
| CC(C)CC(=O)N[C@@H](C(=O)N[C@@H](CC(C)C)C(O)CC(N)=O)C(C)C (stereo partly drawn) | > 330000 | ~1000 |  |
| CC(C)CCNC(=O)[C@@H](C)NC(=O)C[C@H](O)C(CC(C)C)NC(=O)CC(C)C (stereo partly drawn) | > 330000 | 350 |  |
| CC(C)CC(=O)N[C@@H](C(=O)N[C@@H](C(=O)NC(CC(C)C)[C@@H](O)CC(=O)N[C@H](C)C(=O)NC(CC(C)C)[C@@H](O)CO)C(C)C)C(C)C (stereo partly drawn) |  | 0.0457 |  |
| CC(C)CCNC(=O)[C@H](C)NC(=O)C[C@H](O)NC(C(=O)[C@H](NC(=O)CC(C)C)C(C)C)c1ccccc1 (stereo partly drawn) |  | 0.9 |  |

Next, values leading:

| IC50 [1] [nM] | Ki [2] [nM] | Ki [3] [nM] | SMILES |
| --- | --- | --- | --- |
|  | 1.1 |  | CC(C)CCNC(=O)[C@H](C)NC(=O)C[C@H](O)C(CC(C)C)NC(=O)[C@H](NC(=O)CC(C)C)C(C)C (stereo partly drawn) |
|  |  | 3000 | CC(C)CCNC(=O)[C@H](C)NC(=O)C[C@@H](O)C(CC(C)C)NC(=O)[C@H](NC(=O)CC(C)C)C(C)C (stereo partly drawn) |
